Assay results as given in ChEMBL document CHEMBL4732167, “Structure based design, synthesis, and biological evaluation of imidazole derivatives targeting dihydropteroate synthase enzyme” (Bioorg Med Chem Lett, 2021).
In brackets after ≈: the same amount, converted by molar mass.

Tests used:
[1] = tested on: Aspergillus niger; experiment: Antifungal activity against Aspergillus niger MTCC 282 assessed as fungal growth inhibition; assay type: functional
[2] = tested on: Enterococcus; experiment: Antibacterial activity against vancomycin-resistant Enterococcus assessed as inhibition of bacterial growth; assay type: functional
Method in brief: (§1)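 Growth inhibition of the drug-resistant strain was read out as the minimum inhibitory concentration (MIC), reported in µg/mL. The same protocol was also run on an ESBL strain.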

[3] = Antioxidant activity assessed as hydrogen peroxide radical scavenging activity at 100 ug/ml (reference value: 23.6 to 43.1 %); assay type: functional; conditions: dose 100.0 µg/ml
Method in brief: (§2)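 Hydrogen peroxide scavenging was measured across a compound series of 0, 25, 50, 75 and 100 µg/ml.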

[4] = Antioxidant activity assessed as DPPH radical scavenging activity at 100 ug/ml (reference value: 22 to 40.2 %); assay type: functional; conditions: dose 100.0 µg/ml
Method in brief: (§3)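 DPPH radical scavenging was measured at 0, 25, 50, 75 and 100 µg/ml of each compound. Ascorbic acid was the reference.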

[5] = Antioxidant activity assessed as hydrogen peroxide radical scavenging activity at 50 ug/ml (reference value: 23.6 to 43.1 %); assay type: functional; conditions: dose 50.0 µg/ml; method in brief: as §2
[6] = Antioxidant activity assessed as nitric oxide radical scavenging activity at 50 ug/ml (reference value: 25.8 to 41.6 %); assay type: functional; conditions: dose 50.0 µg/ml
Method in brief: (§4)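 Nitric oxide radical scavenging was tested at 0, 25, 50, 75 and 100 µg/ml of compound.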

[7] = tested on: Escherichia coli; experiment: Antibacterial activity against Escherichia coli MTCC 443 assessed as bacterial growth inhibition; assay type: functional
[8] = Antioxidant activity assessed as hydrogen peroxide radical scavenging activity at 25 ug/ml (reference value: 23.6 to 43.1 %); assay type: functional; conditions: dose 25.0 µg/ml; method in brief: as §2
[9] = Antioxidant activity assessed as nitric oxide radical scavenging activity at 25 ug/ml (reference value: 25.8 to 41.6 %); assay type: functional; conditions: dose 25.0 µg/ml; method in brief: as §4
[10] = Antioxidant activity assessed as DPPH radical scavenging activity at 75 ug/ml (reference value: 22 to 40.2 %); assay type: functional; conditions: dose 75.0 µg/ml; method in brief: as §3
[11] = Antioxidant activity assessed as DPPH radical scavenging activity at 100 dilution; assay type: functional
[12] = tested on: Staphylococcus aureus; experiment: Antibacterial activity against methicillin-resistant Staphylococcus aureus assessed as inhibition of bacterial growth; assay type: functional; method in brief: as §1
[13] = tested on: Streptococcus pyogenes; experiment: Antibacterial activity against Streptococcus pyogenes MTCC 442 assessed as bacterial growth inhibition; assay type: functional
[14] = tested on: Candida albicans; experiment: Antifungal activity against Candida albicans MTCC 227 assessed as fungal growth inhibition; assay type: functional
[15] = Antioxidant activity assessed as DPPH radical scavenging activity at 50 ug/ml (reference value: 22 to 40.2 %); assay type: functional; conditions: dose 50.0 µg/ml; method in brief: as §3
[16] = tested on: Aspergillus clavatus; experiment: Antifungal activity against Aspergillus clavatus MTCC 1323 assessed as fungal growth inhibition; assay type: functional
[17] = tested on: Plasmodium falciparum; experiment: Antimalarial activity against Plasmodium falciparum assessed as parasite growth inhibition; assay type: functional, organism-based
[18] = tested on: Bacteria; experiment: Antibacterial activity against ESBL-producing bacteria assessed as bacterial growth inhibition; assay type: functional
Method in brief: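 Values are minimum inhibitory concentrations (MIC) in µg/mL, determined at an outside microbiology laboratory.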

[19] = tested on: Pseudomonas aeruginosa; experiment: Antibacterial activity against Pseudomonas aeruginosa MTCC 1688 assessed as bacterial growth inhibition; assay type: functional
[20] = tested on: Staphylococcus aureus; experiment: Antibacterial activity against Staphylococcus aureus MTCC 96 assessed as bacterial growth inhibition; assay type: functional
[21] = Antioxidant activity assessed as hydrogen peroxide radical scavenging activity at 75 ug/ml (reference value: 23.6 to 43.1 %); assay type: functional; conditions: dose 75.0 µg/ml; method in brief: as §2
[22] = Antioxidant activity assessed as DPPH radical scavenging activity at 25 ug/ml (reference value: 22 to 40.2 %); assay type: functional; conditions: dose 25.0 µg/ml; method in brief: as §3
[23] = Antioxidant activity assessed as nitric oxide radical scavenging activity at 100 ug/ml (reference value: 25.8 to 41.6 %); assay type: functional; conditions: dose 100.0 µg/ml; method in brief: as §4
[24] = tested on: Mycobacterium tuberculosis; experiment: Antibacterial activity against Mycobacterium tuberculosis H37Rv assessed as bacterial growth inhibition; assay type: functional
[25] = Antioxidant activity assessed as nitric oxide radical scavenging activity at 75 ug/ml (reference value: 25.8 to 41.6 %); assay type: functional; conditions: dose 75.0 µg/ml; method in brief: as §4

Row | Compound | MFC [1] [µg/mL] | MIC [2] [µg/mL] | Activity [3] [%] | Activity [4] [%] | Activity [5] [%] | Activity [6] [%] | MIC [7] [µg/mL] | Activity [8] [%] | Activity [9] [%] | Activity [10] [%] | Activity [11] [%] | MIC [12] [µg/mL] | MIC [13] [µg/mL] | MFC [14] [µg/mL] | Activity [15] [%] | MFC [16] [µg/mL] | Activity [21] [%] | Activity [22] [%] | Activity [23] [%] | Activity [25] [%] | other results
1 | CC(=O)c1c(C)nc(SCC(=O)Nc2ccc(OCc3ccc(F)cc3)cc2)n1-c1ccc(F)cc1 | 1000 (≈ 1970 µM) | 125 (≈ 246 µM) | 71.2 | 89.4 | 53.4 | 60.4 | 125 (≈ 246 µM) | 46.1 | 46.8 | 71.6 | 89.4 | 100 (≈ 197 µM) | 125 (≈ 246 µM) | 500 (≈ 985 µM) | 56.4 | 500 (≈ 985 µM) | 63.1 | 34.8 | 89.6 | 70.3 | IC50 [17]: 0.82 µg/mL (≈ 1.62 µM); MIC [18]: 250 µg/mL (≈ 493 µM); MIC [19]: 100 µg/mL (≈ 197 µM); MIC [20]: 62.5 µg/mL (≈ 123 µM); MIC [24]: 100 µg/mL (≈ 197 µM)
2 | CC(=O)c1c(C)nc(SCC(=O)Nc2ccc(OC(=O)c3cccs3)cc2)n1-c1ccc(F)cc1 | 500 (≈ 981 µM) | 125 (≈ 245 µM) | 79.6 | 89.6 | 59.3 | 59.3 | 100 (≈ 196 µM) | 48.6 | 50.6 | 65.4 | 89.6 | 250 (≈ 491 µM) | 125 (≈ 245 µM) | 500 (≈ 981 µM) | 51.4 | 250 (≈ 491 µM) | 67.6 | 44.3 | 89.1 | 79.5 | IC50 [17]: 1.14 µg/mL (≈ 2.24 µM); MIC [18]: 125 µg/mL (≈ 245 µM); MIC [19]: 62.5 µg/mL (≈ 123 µM); MIC [20]: 125 µg/mL (≈ 245 µM); MIC [24]: 100 µg/mL (≈ 196 µM)
3 | O=C1O[C@H]([C@@H](O)CO)C(O)=C1O | – | – | 91.7 | 91.7 | 80.6 | 80.6 | – | 75.1 | 75.1 | 89 | 91.7 | – | – | – | 80.6 | – | 89 | 75.1 | 91.7 | 89 | –
4 | CC(=O)c1c(C)nc(SCC(=O)Nc2ccc(OCc3ccc(Cl)cc3)cc2)n1-c1ccc(Cl)cc1 | > 1000 | 500 (≈ 925 µM) | 89.7 | 85.7 | 59.4 | 64.3 | 250 (≈ 463 µM) | 47.8 | 47.3 | 58.6 | – | 125 (≈ 231 µM) | 100 (≈ 185 µM) | 1000 (≈ 1850 µM) | 51.7 | > 1000 | 75.2 | 41.2 | 88.8 | 80.6 | IC50 [17]: 0.56 µg/mL (≈ 1.04 µM); MIC [18]: 500 µg/mL (≈ 925 µM); MIC [19]: 125 µg/mL (≈ 231 µM); MIC [20]: 100 µg/mL (≈ 185 µM); MIC [24]: 25 µg/mL (≈ 46.3 µM)
